This note sets out measurements from ChEMBL document CHEMBL1926666, “Synthesis of novel 3-cyclohexylpropanoic acid-derived nitrogen heterocyclic compounds and their evaluation for tuberculostatic activity” (Bioorg Med Chem, 2012).

The MIC is the lowest concentration found to suppress growth. Low readings indicate greater potency, high ones weaker potency.

The subject of one data set is Brevibacterium linens. In words: Antibacterial activity against Brevibacterium linens ATCC 9174 after 24 hrs by M7-A7 CLSI method. In kind it is functional. The following applies: ATCC 9174, 24 h. In short, it runs like this: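 Compounds dissolved in 100% DMSO at 5 mg/mL, then 1 mg/mL in 10% DMSO; serial dilutions in broth from 100 µg/mL final. B. linens: nutrient broth 24 h at 30 °C, inoculum 1 McFarland, 24 h with compounds. P. acnes: thioglycolate broth 72 h at 33 °C, inoculum 0.5 McFarland, 72 h anaerobic with compounds. MIC = lowest concentration with no visible growth, confirmed by A655.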

Data set [1] is described as follows: Growth inhibition of human skin fibroblasts at 100 ug/ml after 72 hrs by MTT assay. Also noted: species or system Skin fibroblast. The following applies: read-out: GI. In short, it runs like this: (§1)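 Neonatal human dermal fibroblasts in high-glucose DMEM with 5% cosmic calf serum, seeded 3 × 10³ cells/well and exposed to compounds for 72 h. MTT then added for 2.5 h; formazan solubilised in isopropanol and read at 550 nm; signal proportional to cell number.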
(In general: Tetrazolium assays rely on reduction of a dye to a coloured formazan, in cell work by metabolically active cells.)

The test system of a further data set is Skin fibroblast. In words: Stimulation of type 1 collagen output in human skin fibroblasts after at 10 to 100 ug/ml after 72 hrs by ELISA. The class given is functional. In short, it runs like this: (§2)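 Neonatal human dermal fibroblasts in high-glucose DMEM with 5% calf serum, 3 × 10³ cells/well, 72 h compound exposure. Conditioned media assayed for type I collagen by sandwich ELISA (affinity-purified antibodies, streptavidin/avidin-HRP, ABTS, 405 nm), quantified against a purified human collagen I standard curve. Expressed as % of untreated control. MAP and bFGF (15 ng/mL) served as positive controls.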
(ELISA stands for enzyme-linked immunosorbent assay.)

The nature of data set [2]: Growth inhibition of human skin fibroblasts at 10 ug/ml after 72 hrs by MTT assay. On the set-up: species or system Skin fibroblast. The following applies: read-out: GI. In short, it runs like this: as §1
Data set [3] has as its system Mycobacterium tuberculosis. In words: Antituberculosis activity against Mycobacterium tuberculosis H37Rv by twofold serial dilution method. The class given is functional. In short, it runs like this: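 Classical two-fold test-tube serial dilution in Youmans' modified Proskauer–Beck liquid medium with 10% bovine serum. Inocula from 14-day cultures. Compounds in ethylene glycol, 10 mg/mL stock, geometric dilutions in medium; 3.1, 6.2, 12.5, 25, 50 and 100 µg/mL evaluated. Incubation at 37 °C. MIC = lowest concentration inhibiting growth relative to a compound-free tube. INH, PZA and RMP served as reference drugs.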

Data set [4] can be described thus: Stimulation of type 1 collagen output in human skin fibroblasts after at 100 ug/ml after 72 hrs by ELISA relative to control. In kind it is functional, Skin fibroblast. In short, it runs like this:
as §2

SMILES strings stand for the structures. ≈ marks a conversion by molar mass, not a printed value. Calls of active or inactive are those of the source. The calls are words filed in the database; no cut-off is given here.

On to `Cl.Cl.c1cc2nc(CCC3CCCCC3)[nH]c2cn1`, for which the MIC was greater than 100 µg/mL with Brevibacterium linens and 25 µg/mL in data set [3]. For the same compound, the inhibition at 72 h, 100 ug/ml in data set [1] is 0%. In the data set with Skin fibroblast, the result was inactive. Also, in data set [2], the inhibition at 72 h, 10 ug/ml stood at 0%.
`CO[C@H]1/C=C/O[C@@]2(C)Oc3c(C)c(O)c4c(O)c(c(/C=N/N5CCN(C)CC5)c(O)c4c3C2=O)NC(=O)/C(C)=C\C=C\[C@H](C)[C@H](O)[C@@H](C)[C@@H](O)[C@@H](C)[C@H](OC(C)=O)[C@@H]1C` [RIFAMPIN] registered an MIC in data set [3] of 1.2 µg/mL (≈ 1.46 µM).
As to `CC1(C)CNc2nnc(CCC3CCCCC3)n2C1`, the MIC against Brevibacterium linens was greater than 100 µg/mL; in data set [3], 50 µg/mL (≈ 191 µM). The outcome with Skin fibroblast was inactive.
`S=c1[nH]nc(CCC2CCCCC2)o1`: the MIC against Brevibacterium linens is greater than 100 µg/mL; in data set [3], 25 µg/mL (≈ 118 µM). Also, the outcome in the data set on Skin fibroblast was inactive.
On to `Brc1cnc2[nH]c(CCC3CCCCC3)nc2c1`, for which the minimal inhibitory concentration (MIC) in the data set with Brevibacterium linens was greater than 100 µg/mL; in data set [3], 6.5 µg/mL (≈ 21.1 µM). Further, the inhibition at 72 h, 100 ug/ml in data set [1] amounted to 100%. The outcome with Skin fibroblast was inactive. The inhibition at 72 h, 10 ug/ml in data set [2] was 17%.
On to `Cn1c(CCC2CCCCC2)n[nH]c1=S`, for which the MIC with Brevibacterium linens is greater than 100 µg/mL; in data set [3], 50 µg/mL (≈ 222 µM). Also, the outcome in the data set on Skin fibroblast was inactive.
Consider `C=CCNC(=S)NNC(=O)CCC1CCCCC1`, for which the values for the MIC (against Brevibacterium linens; in data set [3]) were greater than 100 µg/mL and 50 µg/mL (≈ 186 µM), respectively. Moreover, the outcome in the data set with Skin fibroblast was inactive.
`O=[N+]([O-])c1cc(Cl)cc2[nH]c(CCC3CCCCC3)nc12`: the MIC with Brevibacterium linens was greater than 100 µg/mL; in data set [3], 12.5 µg/mL (≈ 40.6 µM). The inhibition at 72 h, 100 ug/ml in data set [1] came out at 18%. Further, the inhibition at 72 h, 10 ug/ml in data set [2] is 0%. Moreover, the Activity in data set [4] is listed as 166%.
Take `O=C(CCC1CCCCC1)NN=C1SCCS1`: the MIC with Brevibacterium linens was greater than 100 µg/mL; in data set [3] it was 50 µg/mL (≈ 184 µM). Also, the outcome with Skin fibroblast was inactive.
Taken in the same sequence, the figures for `C=CCn1c(CCC2CCCCC2)n[nH]c1=S` were greater than 100 µg/mL, 50 µg/mL (≈ 199 µM) and “inactive”.
On the same counts, the results for `CSC(=S)NNC(=O)CCC1CCCCC1` are greater than 100 µg/mL, 50 µg/mL (≈ 192 µM) and “inactive”.
On the same counts, the results for `O=C(CCC1CCCCC1)NNC(=S)Nc1ccc(Cl)cc1` are greater than 100 µg/mL, 50 µg/mL (≈ 147 µM) and “inactive”.
In the case of `S=c1[nH]nc(CCC2CCCCC2)n1-c1ccc(Cl)cc1`, the MIC in the data set with Brevibacterium linens was greater than 100 µg/mL; in data set [3], 50 µg/mL (≈ 155 µM). Besides, the outcome in the data set with Skin fibroblast was inactive.
On the same counts, the results for `O=C(CCC1CCCCC1)NNC(=S)NC1CCCCC1` are greater than 100 µg/mL, 50 µg/mL (≈ 161 µM) and “inactive”.
As for `c1ccc2c(c1)ccc1nc(CCC3CCCCC3)[nH]c12`, the values for the MIC (against Brevibacterium linens; in data set [3]) were greater than 100 µg/mL and 1.5 µg/mL (≈ 5.39 µM), respectively. The inhibition at 72 h, 100 ug/ml in data set [1] amounted to 74%. For the same compound, in the data set on Skin fibroblast, the result was inactive. Further, the inhibition at 72 h, 10 ug/ml in data set [2] was 16%.
On to `S=c1[nH]nc(CCC2CCCCC2)[nH]1`, for which the MIC against Brevibacterium linens was greater than 100 µg/mL; in data set [3], 50 µg/mL (≈ 237 µM). In addition, in the data set with Skin fibroblast, the outcome was inactive.
Consider `S=c1[nH]nc(CCC2CCCCC2)n1C1CCCCC1`, for which the values for the MIC (in the data set on Brevibacterium linens; in data set [3]) were greater than 100 µg/mL and 50 µg/mL (≈ 170 µM), respectively. Further, the result in the data set with Skin fibroblast was inactive.
On the same counts, the results for `CSC(=NNC(=O)CCC1CCCCC1)SC` are greater than 100 µg/mL, 50 µg/mL (≈ 182 µM) and “inactive”.
Regarding `c1ccc2nc3cc4[nH]c(CCC5CCCCC5)nc4cc3nc2c1`, the MIC with Brevibacterium linens is greater than 100 µg/mL; in data set [3], 3.1 µg/mL (≈ 9.38 µM). The inhibition at 72 h, 100 ug/ml in data set [1] was 11%. Also, the outcome in the data set on Skin fibroblast was inactive. For the same compound, the inhibition at 72 h, 10 ug/ml in data set [2] worked out at 0%.
As for `NC(=O)c1cnccn1` [PYRAZINAMIDE], the MIC in data set [3] turned out to be 25 µg/mL (≈ 203 µM).
With `CNC(=S)NNC(=O)CCC1CCCCC1`, the MIC against Brevibacterium linens was greater than 100 µg/mL; in data set [3], 50 µg/mL (≈ 205 µM). Also, the result with Skin fibroblast was inactive.
With `c1cnc2[nH]c(CCC3CCCCC3)nc2c1`, the figures for the MIC (against Brevibacterium linens; in data set [3]) were greater than 100 µg/mL and 25 µg/mL (≈ 109 µM), respectively. The inhibition at 72 h, 100 ug/ml in data set [1] came out at 41%. In the data set with Skin fibroblast, the result was inactive. In addition, in data set [2], the inhibition at 72 h, 10 ug/ml is 0%.
With `NNC(=O)c1ccncc1` [ISONIAZID], the MIC in data set [3] was determined as 0.5 µg/mL (≈ 3.65 µM).
